Experimental data pooled from the literature.
Compare with care: the assays were run in different laboratories.
Target: Interleukin-1 receptor-associated kinase 4 (IRAK4, Homo sapiens, UniProt Q9NWZ3)
One construct used (Q9NWZ3 1-460): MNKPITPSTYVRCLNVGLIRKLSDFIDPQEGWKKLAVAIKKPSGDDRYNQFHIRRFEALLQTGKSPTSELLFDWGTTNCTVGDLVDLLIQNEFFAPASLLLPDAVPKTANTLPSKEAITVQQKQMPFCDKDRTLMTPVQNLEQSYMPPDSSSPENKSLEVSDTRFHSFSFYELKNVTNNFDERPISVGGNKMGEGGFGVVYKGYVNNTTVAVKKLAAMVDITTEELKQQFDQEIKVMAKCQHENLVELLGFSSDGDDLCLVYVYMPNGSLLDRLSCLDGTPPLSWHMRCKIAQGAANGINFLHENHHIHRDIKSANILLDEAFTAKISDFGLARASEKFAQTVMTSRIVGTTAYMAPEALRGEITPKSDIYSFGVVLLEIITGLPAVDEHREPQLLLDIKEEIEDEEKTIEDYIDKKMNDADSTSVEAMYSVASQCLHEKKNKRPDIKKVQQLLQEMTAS

CC(C)(O)[C@H]1CC[C@H](Nc2ccc3ncc(-c4cccc(C(F)(F)F)c4)n3n2)CC1  remaining activity (enzyme activity, inhibitor; 1 µM): 64.2%
C[C@H](c1cccc(C#N)c1)n1cc(Cl)cc(C(N)=O)c1=N  remaining binding (cell-free assay, competition with immobilised ligand; 1 µM): 82%
COc1ccc(COc2ccc(Cc3cnc(N)nc3N)cc2OC)cc1  remaining signal (cell-free assay; 0.5 µM): 110%
Cc1ccc(C(=O)NCc2ccsc2)cc1C#Cc1cn(C(C)C)c2ncnc(N)c12  activity vs control (enzyme activity, inhibitor; 1 µM): 88%
C[C@@]1(Cc2ccc(C#N)cc2)C(=O)N(c2cc(Cl)cc(Cl)c2)c2ncc(C(=O)NC3(c4nc(C5CCC5)no4)CC3)n21  remaining binding (cell-free assay, competition with immobilised ligand; 1 µM): 100%
N#CCCc1ccc2c(c1)-c1[nH]c3ccc([N+](=O)[O-])cc3c1CC(=O)N2  remaining signal (cell-free assay; 0.5 µM): 155%
Oc1cccc(-c2nc(N3CCOCC3)c3oc4ncccc4c3n2)c1  remaining activity (enzyme activity, inhibitor; 10 µM): 119%
COc1cc(/C=C/C(=O)CC(=O)/C=C/c2ccc(O)c(OC)c2)ccc1O  activity vs control (enzyme activity, inhibitor; 1 µM): 71%
COc1cc(Nc2cnc(C#N)c(O[C@H](C)CN(C)C)n2)ncc1-c1cnn(C)c1  remaining activity (enzyme activity, inhibitor, radiometric; 10 µM): 25%
Nc1ncnc2occ(-c3ccc(NC(=O)Nc4cc(C(F)(F)F)ccc4F)cc3)c12  remaining signal (cell-free assay, inhibitor; 20 µM): 46%
O=C(Nc1cnn(-c2csc(C(=O)NC3COC3)c2)c1)Nc1ccccc1Cl  remaining activity (enzyme activity, inhibitor; 5 µM): 92.1%
CS(=O)(=O)N1CCCC(NC(=O)[C@H](CCC2CCCCC2)NC(=O)c2ccc(CNC(=O)c3cnc4ccccn34)cc2)C1 (stereo partly drawn)  remaining binding (cell-free assay, competition with immobilised ligand; 0.1 µM): 100%
COc1cc2ncnc(Nc3ccc(Oc4ccccc4)cc3C)c2cc1OC  inhibition (enzyme activity, inhibitor; 1 µM): 0%
CC/C(=N\NC(=O)NCc1cccc(O)c1)c1ccc(O)c(C)c1O  inhibition (enzyme activity, inhibitor; 0.1 µM): -0.4%
CN(C)C1CCN(CC#Cc2nn(C3CCCC3)c3nc(NCc4ccccc4)ncc23)C1 (stereo not drawn)  inhibition (enzyme activity, inhibitor, FRET; 1 µM): 3%
CN1CC(Oc2cnc(C#N)cc2-c2ccn3nc(NC(=O)C4CC4)cc3c2)C1  inhibition (enzyme activity, inhibitor; 1 µM): 1%
CCc1ccccc1C(=O)Nc1n[nH]c2c(C)c(F)c(C3C(C#N)=C(C)N(C)C(C)=C3C#N)cc12  remaining binding (cell-free assay, competition with immobilised ligand; 1 µM): 100%
O=C1Nc2ccc(Cl)cc2C1=Cc1cc(Cl)c(O)c(Cl)c1  remaining signal (cell-free assay; 0.5 µM): 101%
COc1cc2nccc(Oc3ccc(NC(=O)c4c5n(n(-c6ccc(F)cc6)c4=O)CCCC5)cc3)c2cc1OC  inhibition (enzyme activity, inhibitor; 0.1 µM): -19%
Cc1cc(C)c(-n2ccn3nc(-c4cccnc4)cc23)cc1NC(=O)c1cc(C#N)cc(S(F)(F)(F)(F)F)c1  remaining binding (cell-free assay, competition with immobilised ligand; 0.1 µM): 100%
O=C(CSc1nc2nccnc2c(=O)n1CCc1ccccc1)Nc1nccs1  inhibition (enzyme activity, inhibitor; 10 µM): 10%
